Assay results taken from ChEMBL document CHEMBL1122702, “Radiohalogen-labeled imaging agents. 3. Compounds for measurement of brain blood flow by emission tomography” (J Med Chem, 1984).

Tests used:
Format in all cases: ADME, organism-based
[1] = organism: Rattus norvegicus; test: Ratio of distribution of the [131I]-labeled compound at 30 min in rat kidney over uptake in blood; settings: other tissue, 0.5 h
Outline: (§1)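 Male Sprague-Dawley rats (200–300 g, fed ad libitum), ether-anesthetized, got a tail-vein bolus of 0.2 mL saline containing 10–20 μCi 131I compound and were decapitated at the stated time. Organs were weighed and gamma-counted against a serially diluted external standard. Organ/blood ratio was calculated from % dose per gram of organ. Animal numbers per time point were 1–4.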

[2] = organism: Rattus norvegicus; test: Ratio of distribution of the [131I]-labeled compound at 5 min in rat heart over uptake in blood; settings: other tissue; outline: as §1
[3] = organism: Rattus norvegicus; test: The uptake of the 131 I-labeled compound at 30 min was evaluated in rat brain as Percent of injected dose in the total organ; settings: in vivo, 0.5 h
Outline: (§2)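 Male Sprague-Dawley rats (200–300 g, free access to food and water), lightly ether-anesthetized and restrained, received a 0.2 mL saline tail-vein bolus of 10–20 μCi 131I-labeled compound. They were decapitated at the stated time, and organs were excised, weighed and gamma-counted. Percent injected dose was determined against a calibrated external standard made by serial dilution of the injectate. n = 1–4 rats.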

[4] = organism: Rattus norvegicus; test: The uptake of the 131 I-labeled compound at 30 min was evaluated in rat blood as Percent of injected dose per gram in the organ; settings: in vivo, 0.5 h; outline: as §2
[5] = organism: Rattus norvegicus; test: The uptake of the 131 I-labeled compound at 5 min was evaluated in rat heart as Percent of injected dose per gram in the organ; settings: in vivo; outline: as §2
[6] = organism: Rattus norvegicus; test: The uptake of the 131 I-labeled compound at 5 min was evaluated in rat lung as Percent of injected dose per gram in the organ; settings: in vivo; outline: as §2
[7] = organism: Rattus norvegicus; test: Ratio of distribution of the [131I]-labeled compound at 30 min in rat liver over uptake in blood; settings: other tissue, 0.5 h; outline: as §1
[8] = organism: Rattus norvegicus; test: The uptake of the 131 I-labeled compound at 5 min was evaluated in rat kidney as Percent of injected dose per gram in the organ; settings: in vivo; outline: as §2
[9] = organism: Rattus norvegicus; test: Ratio of distribution of the [131I]-labeled compound at 30 min in rat brain over uptake in blood; settings: 0.5 h; outline: as §1
[10] = organism: Rattus norvegicus; test: The uptake of the 131 I-labeled compound at 5 min was evaluated in rat liver as Percent of injected dose in the total organ; settings: in vivo; outline: as §2
[11] = organism: Rattus norvegicus; test: Ratio of distribution of the [131I]-labeled compound at 30 min in rat heart over uptake in blood; settings: other tissue, 0.5 h; outline: as §1
[12] = organism: Rattus norvegicus; test: The uptake of the 131 I-labeled compound at 30 min was evaluated in rat liver as Percent of injected dose in the total organ; settings: in vivo, 0.5 h; outline: as §2
[13] = organism: Rattus norvegicus; test: Ratio of distribution of the [131I]-labeled compound at 5 min in rat liver over uptake in blood; settings: other tissue; outline: as §1
[14] = organism: Rattus norvegicus; test: The uptake of the 131 I-labeled compound at 5 min was evaluated in rat heart as Percent of injected dose in the total organ; settings: in vivo; outline: as §2
[15] = organism: Rattus norvegicus; test: The uptake of the 131 I-labeled compound at 5 min was evaluated in rat blood as Percent of injected dose per gram in the organ; settings: in vivo; outline: as §2
[16] = organism: Rattus norvegicus; test: The uptake of the 131 I-labeled compound at 5 min was evaluated in rat brain as Percent of injected dose per gram in the organ; settings: in vivo; outline: as §2
[17] = organism: Rattus norvegicus; test: The uptake of the 131 I-labeled compound at 30 min was evaluated in rat kidney as Percent of injected dose per gram in the organ; settings: in vivo, 0.5 h; outline: as §2
[18] = organism: Rattus norvegicus; test: The uptake of the 131 I-labeled compound at 30 min was evaluated in rat heart as Percent of injected dose in the total organ; settings: in vivo, 0.5 h; outline: as §2
[19] = organism: Rattus norvegicus; test: Ratio of distribution of the [131I]-labeled compound at 5 min in rat brain over uptake in blood; outline: as §1
[20] = organism: Rattus norvegicus; test: Ratio of distribution of the [131I]-labeled compound at 5 min in rat kidney over uptake in blood; settings: other tissue; outline: as §1
[21] = organism: Rattus norvegicus; test: The uptake of the 131 I-labeled compound at 30 min was evaluated in rat heart as Percent of injected dose per gram in the organ; settings: in vivo, 0.5 h; outline: as §2
[22] = organism: Rattus norvegicus; test: The uptake of the 131 I-labeled compound at 30 min was evaluated in rat lung as Percent of injected dose per gram in the organ; settings: in vivo, 0.5 h; outline: as §2
[23] = organism: Rattus norvegicus; test: The uptake of the 131 I-labeled compound at 30 min was evaluated in rat liver as Percent of injected dose per gram in the organ; settings: in vivo, 0.5 h; outline: as §2
[24] = organism: Rattus norvegicus; test: Ratio of distribution of the [131I]-labeled compound at 5 min in rat lung over uptake in blood; settings: other tissue; outline: as §1
[25] = organism: Rattus norvegicus; test: Ratio of distribution of the [131I]-labeled compound at 30 min in rat lung over uptake in blood; settings: other tissue, 0.5 h; outline: as §1
[26] = organism: Rattus norvegicus; test: The uptake of the 131 I-labeled compound at 5 min was evaluated in rat kidney as Percent of injected dose in the total organ; settings: in vivo; outline: as §2
[27] = organism: Rattus norvegicus; test: The uptake of the 131 I-labeled compound at 5 min was evaluated in rat liver as Percent of injected dose per gram in the organ; settings: in vivo; outline: as §2
[28] = organism: Rattus norvegicus; test: The uptake of the 131 I-labeled compound at 30 min was evaluated in rat kidney as Percent of injected dose in the total organ; settings: in vivo, 0.5 h; outline: as §2
[29] = organism: Rattus norvegicus; test: The uptake of the 131 I-labeled compound at 5 min was evaluated in rat brain as Percent of injected dose in the total organ; settings: in vivo; outline: as §2
[30] = organism: Rattus norvegicus; test: The uptake of the 131 I-labeled compound at 30 min was evaluated in rat brain as Percent of injected dose per gram in the organ; settings: in vivo, 0.5 h; outline: as §2

CCCCCCCCCCCCNC(C)Cc1cc(OC)c(I)cc1OC (stereo not given)
Ratio [1]: 1.4 | Ratio [2]: 1.2 | Dose [3]: 0.046% | Dose [4]: 0.16% | Dose [5]: 0.6% | Dose [6]: 6.1% | Ratio [7]: 3.3 | Dose [8]: 0.58% | Ratio [9]: 0.14 | Dose [10]: 17% | Ratio [11]: 1.2 | Dose [12]: 7.9% | Ratio [13]: 2.5 | Dose [14]: 1% | Dose [15]: 0.48% | Dose [16]: 0.047% | Dose [17]: 0.22% | Dose [18]: 0.27% | Ratio [19]: 0.1 | Ratio [20]: 1.2 | Dose [21]: 0.19% | Dose [22]: 1.3% | Dose [23]: 0.53% | Ratio [24]: 13 | Ratio [25]: 8.1 | Dose [26]: 1.8% | Dose [27]: 1.2% | Dose [28]: 0.69% | Dose [29]: 0.084% | Dose [30]: 0.022%
